In the library only some 2.3% were active in any assay of this set; here they are far more common.
TPT1 inhibitor – blocks Candida albicans tRNA 2'-phosphotransferase; recombinant caTPT1, FP RNA substrate dephosphorylation; actives 0.81% (n = 300,000); AID 1962; inhibition, % at 5 µM;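 active = inhibition above the mean of all tested compounds plus 3 SD, set per screening campaign, cut at about 24% in these data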;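 also: plate controls were DMSO alone for no effect and ferristatin control at 100 nM for full effect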
Rpn11 block – Rpn11 (human) deubiquitinase inhibition | human 26S proteasome, Ub4-pepOG fluorescence polarization; 20S core pre-blocked with epoxomicin | O00487 | inhibition, % at 20 µM | actives 0.59% (n = 360,000) | AID 588493;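 active = inhibition at 20 µM, scaled to each plate's controls, above about 33%, limit read from the data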
Target sequence (O00487 whole entry, looked up): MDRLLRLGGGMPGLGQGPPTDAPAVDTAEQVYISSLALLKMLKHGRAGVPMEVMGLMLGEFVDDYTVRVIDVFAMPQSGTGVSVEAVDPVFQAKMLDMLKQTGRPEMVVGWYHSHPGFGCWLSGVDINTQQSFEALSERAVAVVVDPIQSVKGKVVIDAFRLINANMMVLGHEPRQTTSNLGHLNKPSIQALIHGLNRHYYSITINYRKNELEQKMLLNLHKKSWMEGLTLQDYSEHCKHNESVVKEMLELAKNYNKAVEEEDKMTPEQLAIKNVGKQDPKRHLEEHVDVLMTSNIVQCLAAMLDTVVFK
HNF4A DNA FP – change in binding of human HNF4 alpha to DNA | HNF4a-FITC DNA binding, fluorescence polarization, 1 h | activity change, % at 10 µM | actives 0.3% (n = 360,000) | P41235; in the data active = activity change above about 30%, passing the limit was not always enough
Myeloid diff MLP – compounds promoting myeloid differentiation; ER-HoxA9 myeloid progenitors, lysozyme-GFP differentiation, flow cytometry; calls only at 10 µM; actives 1% (n = 360,000); AID 624256;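 active = normalized GFP-positive differentiation at or above the plate's own cutoff, the solvent-only control mean plus 3 SD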;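 also: cells exposed to compound for four days before flow analysis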
CSN deneddyl inh – blocks human CSN-mediated cullin deneddylation; inhibition, % at 12.5 µM; actives 0.38% (n = 360,000); Q92905; Purified CSN, SCF-Nedd8-OG deneddylation, fluorescence polarization; AID 651999;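 active = pattern-corrected inhibition above about 35%, with an unprinted fluorescence ratio check between 0.5 and 1.5, limit read from the data, passing the limit was not always enough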;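 also: 0% = enzyme with substrate and 100% = substrate without enzyme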
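Test system: purified human Csn5 enzyme expressed in HEK293T cells. Amount: 0.24 nM enzyme. Reagent: SCFSkp2-Nedd8OG substrate at 10 nM final. Schedule: 90 min incubation of compound, enzyme and substrate at room temperature. Detection: fluorescence polarization. Read-out: % inhibition of substrate cleavage by Csn5.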
Myeloid diff CP1 – compounds promoting myeloid differentiation. shares compounds with Myeloid diff MLP. ER-HoxA9 myeloid progenitors, GFP/Mac1 double-positive flow. calls only. actives 2% (n = 2,300). AID 651706;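 active = share of green or green-and-red cells above 9 and 9% in run 1 or 4 and 3% in run 2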
GFP autofluor – compound fluorescence in myeloid differentiation counter-screen; actives 7.4% (n = 2,300); shares compounds with Myeloid diff MLP; ER-HoxA9 myeloid progenitors, no estrogen, GFP autofluorescence flow cytometry; vehicle wells 0%, positive control 100%; fluorescence response, % (test concentration not listed);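 active = over 5% cells positive for green fluorescent reporter, or over 2% positive for both it and APC stain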;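 also: range taken on the double positive population between DMSO and positive control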
Active calls of the source: *; i = inactive; ? = inconclusive; / = not tested or not shown; + = active, no number.

SMILES	TPT1 inhibitor	Rpn11 block	HNF4A DNA FP	Myeloid diff MLP	CSN deneddyl inh	Myeloid diff CP1	GFP autofluor
CCc1ccc([C@@H]2C[C@H]3[C@@H](CN2S(=O)(=O)c2ccc(C)cc2)C(=O)C[C@@H](c2cccc(Cl)c2)N3S(=O)(=O)c2ccc(C)cc2)cc1	/	5	-1	i	0	/	/
C=CCNC(=O)c1ccccc1NC(=O)c1ccccc1	1	5	-1	i	-3	i	1
CN1CCCCC1(C)C(=O)NCc1ccc(C(C)(C)C)cc1 (stereo not drawn)	/	-5	3	i	4	/	/
Cc1onc(-c2c(Cl)cccc2Cl)c1NC(=O)NNc1ccccc1	-1	-5	2	+	-3	i	0
S=C(c1ccc2c(c1)OCO2)N1CCN(c2cccc(Cl)c2)CC1	/	-3	3	?	1	/	/
CCOC(=O)C(=CNc1ccc(N2CCCCC2)c(S(=O)(=O)Nc2ccccc2OC)c1)C(=O)OCC	/	10	-3	i	4	/	/
CC(=O)Nc1ccc(S(=O)(=O)N2CCN(C(=O)C3COc4ccccc4O3)CC2)cc1 (stereo not drawn)	-1	-14	3	i	4	/	/
N#C/C(=C\Nc1ccc2cn[nH]c2c1)c1nc(-c2ccc(Cl)cc2)cs1	13	39	8	+	15	+	0
CCOC(=O)[C@]12CCC=C1N(Cc1cccc3ccccc13)C(=O)[C@H](CC(=O)N1CCSCC1)C2	/	/	3	i	-2	/	/
Cc1c(N/N=C(\C#N)C(=O)c2ccccc2)c(=O)n(-c2ccccc2)n1C	/	-3	-6	i	6	i	6.9*
CC(=O)CC(=O)NC(=NC1CCCCC1)Nc1nc(C)cc(C)n1	5	-8	-1	+	2	i	0
O=S1(=O)CC(N2CCCC2)CN1Cc1ccccc1 (stereo not drawn)	/	7	-1	i	7	/	/
O=C(CSc1nc2ccccc2c(=O)n1CC1CCCO1)Nc1ccccc1Cl (stereo not drawn)	-2	4	5	i	4	/	/
O=C1N=C(N2CCOCC2)SC1=Cc1ccco1	/	18	8	i	1	/	/
COCCCNC(=O)c1cc(-c2cccnc2)nc2ccccc12	0	4	2	i	-3	/	/
COc1cc(CC(=O)OCC(=O)NCc2ccco2)cc(OC)c1OC	/	-10	-8	+	-1	i	0
CN(C)c1ccc(/C=N/NC(=O)c2ccc(CN3C(=O)c4cccc5cccc3c45)cc2)cc1	-2	/	/	/	/	/	/
CC(C)(C)C(=O)/C=c1\[nH]c(=O)/c(=C\c2ccc(F)cc2)s1	4	-2	5	i	-2	/	/
COCCn1nnnc1CN1CCN2CCCC2C1 (stereo not drawn)	-2	-2	1	+	4	i	0
O=S(=O)(c1ccc(Cl)cc1)N1CCN(Cc2c[nH]c3ccccc23)CC1	-6	6	-1	i	1	i	0
O=C1c2ccccc2C(c2nnnn2Cc2ccccc2)N1Cc1ccco1 (stereo not drawn)	/	/	-2	i	2	/	/
CS(=O)(=O)c1nc(S(=O)(=O)c2ccc(Cl)cc2)c(N2CCOCC2)s1	0	1	-4	i	-2	i	0
COc1cccc(-c2ccc(NC(=O)C3CCCN(Cc4cccc(C)n4)C3)cc2)c1 (stereo not drawn)	/	5	5	i	0	i	0
O=C(NC(=S)Nc1ccccc1C(=O)O)c1cncc(Br)c1	-2	6	0	i	-1	/	/
CC1(C(=O)NCc2ccccc2)CCC(=O)N1CCCn1ccnc1 (stereo not drawn)	/	0	-2	i	-3	/	/

Screening data deposited in PubChem by several laboratories.
